Laboratory results published in ChEMBL document CHEMBL3259727, “Cathepsin C inhibitors: property optimization and identification of a clinical candidate” (J Med Chem, 2014).
Calls of active or inactive are those of the source. No cut-off for these calls is given here.

Columns and labels:
[1] = test system: Plasma; assay: Stability in human plasma; type: ADME, cell-free
[2] = Intrinsic clearance in rat hepatocytes assessed per million cells; type: ADME, cell-based, Hepatocyte; conditions: read-out: CLH
In short: (§1)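 Intrinsic clearance (Clint) determined in human liver microsome and rat hepatocyte preparations.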

[3] = biological target: T1, Dipeptidyl peptidase 1 (Homo sapiens, UniProt P53634); assay: Inhibition of cathepsin C in human THP1 cells assessed as inhibition of H-Gly-Phe-AFC cleavage by fluorescence assay; type: cell-based, THP-1
In short: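 Cellular CatC activity in human THP1 cells measured as cleavage of fluorogenic substrate H-Gly-Phe-AFC; pIC50 determined.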

[4] = test system: Hepatocyte; assay: Metabolic stability in human hepatocytes assessed per compound oxidation by LC-MS/MS analysis; type: ADME, cell-based
[5] = test system: Plasma; assay: Stability in rat plasma; type: ADME, cell-free
[6] = test system: Hepatocyte; assay: Metabolic stability in rat hepatocytes assessed per compound oxidation by LC-MS/MS analysis; type: ADME, cell-based
[7] = Intrinsic clearance in human microsomes; type: ADME, Microsome; in short: as §1
[8] = Dissociation constant, pKa of the compound; type: physicochemical
[9] = biological target: Cathepsin B (Homo sapiens, UniProt P07858); assay: Inhibition of Cathepsin B (unknown origin)
[10] = biological target: T1, Dipeptidyl peptidase 1; assay: Inhibition of recombinant human cathepsin C using H-Gly-Arg-AMC as substrate preincubated for 30 mins before substrate addition measured after 60 mins by fluorescence assay
[11] = biological target: T2, Cathepsin K (Homo sapiens, UniProt P43235); assay: (§2) Inhibition of Cathepsin K (unknown origin)
T2 sequence (P43235 whole entry): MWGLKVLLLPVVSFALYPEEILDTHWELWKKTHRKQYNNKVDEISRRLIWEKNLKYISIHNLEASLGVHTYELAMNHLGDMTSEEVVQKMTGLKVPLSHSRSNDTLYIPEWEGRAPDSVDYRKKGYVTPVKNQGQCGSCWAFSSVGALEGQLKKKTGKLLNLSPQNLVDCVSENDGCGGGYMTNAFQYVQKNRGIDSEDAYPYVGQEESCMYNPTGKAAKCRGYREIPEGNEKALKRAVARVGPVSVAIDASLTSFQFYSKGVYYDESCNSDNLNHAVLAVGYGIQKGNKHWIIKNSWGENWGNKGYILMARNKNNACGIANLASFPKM

[12] = biological target: Cathepsin S (Homo sapiens, UniProt P25774); assay: Inhibition of Cathepsin S (unknown origin)
[13] = biological target: Procathepsin L (Homo sapiens, UniProt P07711); assay: Inhibition of Cathepsin L (unknown origin)
[14] = Lipophilicity, log D of the compound; type: physicochemical; conditions: octanol/water
[15] = biological target: T3, Cathepsin K (Homo sapiens) (UniProt P43235); assay: as §2
T3 sequence (whole entry): T2 sequence (P43235 whole entry)

[16] = biological target: Voltage-gated inwardly rectifying potassium channel KCNH2 (Homo sapiens, UniProt Q12809); assay: Inhibition of human ERG by electrophysiology assay
[17] = Bioavailability in dog; type: ADME, organism-based, Canis lupus familiaris; conditions: in vivo
[18] = species: Rattus norvegicus; assay: Toxicity in rat assessed as liver cholangitis; type: organism-based; conditions: in vivo
[19] = biological target: T4, Leukotriene B4 receptor (Homo sapiens, UniProt Q9NPC1+Q15722); assay: Binding affinity to leukotriene B4 receptor (unknown origin) at 10 uM; type: protein assay
In short: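 Screened at 10 μM in a human LTB4 binding assay within a panel of over 170 assays; percent inhibition reported.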

[20] = Induction of phospholipid accumulation in rat hepatoma cells; type: cell-based
[21] = Clearance in rat; type: ADME, organism-based; conditions: in vivo
[22] = species: Rattus norvegicus; assay: Toxicity in rat assessed as foci of foaming macrophages in lung; type: organism-based
[23] = Volume of distribution at steady state in mouse; type: ADME, organism-based; conditions: in vivo, read-out: Vdss
[24] = Volume of distribution at steady state in rat; type: ADME, organism-based; conditions: in vivo, read-out: Vdss
[25] = species: Rattus norvegicus; assay: Toxicity in rat assessed as liver vacuolation; type: organism-based; conditions: in vivo
[26] = Bioavailability in rat; type: ADME, organism-based; conditions: in vivo
[27] = biological target: T4, Leukotriene B4 receptor; assay: Binding affinity to leukotriene B4 receptor (unknown origin); type: protein assay
[28] = Half life in mouse; type: ADME, organism-based; conditions: in vivo
[29] = Bioavailability in mouse; type: ADME, organism-based; conditions: in vivo
[30] = Volume of distribution at steady state in dog; type: ADME, organism-based, Canis lupus familiaris; conditions: in vivo, read-out: Vdss
[31] = Half life in dog; type: ADME, organism-based, Canis lupus familiaris; conditions: in vivo
[32] = Clearance in mouse; type: ADME, organism-based; conditions: in vivo
[33] = Clearance in dog; type: ADME, organism-based, Canis lupus familiaris; conditions: in vivo
[34] = Half life in rat; type: ADME, organism-based; conditions: in vivo
[35] = species: Rattus norvegicus; assay: Toxicity in rat assessed as liver hypertrophy; type: organism-based; conditions: in vivo
[36] = biological target: T3, Cathepsin K (Homo sapiens); assay: Inhibition of Cathepsin K (unknown origin) at 10 uM

T1 sequence (P53634 25-134 limits assumed): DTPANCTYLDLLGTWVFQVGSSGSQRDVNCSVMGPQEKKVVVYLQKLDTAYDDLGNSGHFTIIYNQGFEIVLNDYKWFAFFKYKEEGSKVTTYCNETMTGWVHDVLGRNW
T1 sequence (P53634 231-394 limits assumed): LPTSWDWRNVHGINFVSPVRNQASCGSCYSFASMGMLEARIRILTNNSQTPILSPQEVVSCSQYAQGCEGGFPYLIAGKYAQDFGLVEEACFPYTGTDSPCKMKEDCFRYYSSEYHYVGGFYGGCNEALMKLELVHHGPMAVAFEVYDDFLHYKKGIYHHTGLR
T1 sequence (P53634 395-463 limits assumed): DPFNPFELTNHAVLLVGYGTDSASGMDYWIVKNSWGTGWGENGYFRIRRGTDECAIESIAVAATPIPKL
Chain of Procathepsin L (P07711 whole entry): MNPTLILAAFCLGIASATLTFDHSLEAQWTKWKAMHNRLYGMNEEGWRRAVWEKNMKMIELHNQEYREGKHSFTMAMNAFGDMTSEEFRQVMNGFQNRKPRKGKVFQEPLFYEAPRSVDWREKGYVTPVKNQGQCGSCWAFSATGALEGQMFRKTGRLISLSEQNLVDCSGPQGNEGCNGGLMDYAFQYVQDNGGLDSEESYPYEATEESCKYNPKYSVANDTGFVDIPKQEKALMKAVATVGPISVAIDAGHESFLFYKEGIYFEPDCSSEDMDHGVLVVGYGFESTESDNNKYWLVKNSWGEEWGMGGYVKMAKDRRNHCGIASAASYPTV
Chain of Voltage-gated inwardly rectifying potassium channel KCNH2 (Q12809 whole entry): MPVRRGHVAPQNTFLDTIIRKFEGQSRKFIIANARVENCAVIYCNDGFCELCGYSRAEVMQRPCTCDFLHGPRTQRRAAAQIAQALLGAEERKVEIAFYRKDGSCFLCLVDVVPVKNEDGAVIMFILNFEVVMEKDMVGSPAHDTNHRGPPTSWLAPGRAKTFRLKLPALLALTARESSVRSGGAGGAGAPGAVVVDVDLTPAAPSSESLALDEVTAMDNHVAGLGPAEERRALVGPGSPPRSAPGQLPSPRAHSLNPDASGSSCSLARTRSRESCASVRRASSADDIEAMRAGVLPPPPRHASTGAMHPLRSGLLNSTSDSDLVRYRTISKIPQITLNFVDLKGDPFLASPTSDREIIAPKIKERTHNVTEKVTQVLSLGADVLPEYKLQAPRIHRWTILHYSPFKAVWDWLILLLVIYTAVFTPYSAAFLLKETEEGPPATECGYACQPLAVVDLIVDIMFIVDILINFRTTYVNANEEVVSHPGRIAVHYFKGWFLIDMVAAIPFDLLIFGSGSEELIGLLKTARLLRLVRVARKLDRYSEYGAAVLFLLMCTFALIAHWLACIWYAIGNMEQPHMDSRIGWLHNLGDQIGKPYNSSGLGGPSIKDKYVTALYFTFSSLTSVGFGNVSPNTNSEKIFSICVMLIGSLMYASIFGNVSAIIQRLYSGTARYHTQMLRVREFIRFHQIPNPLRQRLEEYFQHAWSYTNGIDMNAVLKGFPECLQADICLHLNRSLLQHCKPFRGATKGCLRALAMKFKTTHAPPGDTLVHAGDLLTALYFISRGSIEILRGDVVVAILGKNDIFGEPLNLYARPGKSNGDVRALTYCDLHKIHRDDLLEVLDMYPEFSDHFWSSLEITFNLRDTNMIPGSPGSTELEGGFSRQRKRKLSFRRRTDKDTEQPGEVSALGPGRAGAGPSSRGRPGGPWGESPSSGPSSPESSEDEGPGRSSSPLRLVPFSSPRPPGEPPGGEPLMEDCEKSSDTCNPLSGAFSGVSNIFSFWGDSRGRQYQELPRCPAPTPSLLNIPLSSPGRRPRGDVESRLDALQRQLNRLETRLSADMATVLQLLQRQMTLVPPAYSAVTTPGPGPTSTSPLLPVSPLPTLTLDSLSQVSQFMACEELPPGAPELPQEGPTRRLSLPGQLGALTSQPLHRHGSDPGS
Chain of Cathepsin S (P25774 whole entry): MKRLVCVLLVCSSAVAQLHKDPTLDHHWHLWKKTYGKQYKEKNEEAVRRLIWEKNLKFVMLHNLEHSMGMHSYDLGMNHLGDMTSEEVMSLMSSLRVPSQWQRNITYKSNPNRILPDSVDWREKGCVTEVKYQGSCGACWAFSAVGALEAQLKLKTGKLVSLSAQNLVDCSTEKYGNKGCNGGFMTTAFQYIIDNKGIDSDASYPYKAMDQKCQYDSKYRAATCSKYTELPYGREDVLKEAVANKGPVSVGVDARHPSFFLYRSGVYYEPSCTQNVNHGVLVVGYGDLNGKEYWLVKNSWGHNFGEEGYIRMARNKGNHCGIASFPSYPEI
T4 sequence (Q15722 whole entry, looked up): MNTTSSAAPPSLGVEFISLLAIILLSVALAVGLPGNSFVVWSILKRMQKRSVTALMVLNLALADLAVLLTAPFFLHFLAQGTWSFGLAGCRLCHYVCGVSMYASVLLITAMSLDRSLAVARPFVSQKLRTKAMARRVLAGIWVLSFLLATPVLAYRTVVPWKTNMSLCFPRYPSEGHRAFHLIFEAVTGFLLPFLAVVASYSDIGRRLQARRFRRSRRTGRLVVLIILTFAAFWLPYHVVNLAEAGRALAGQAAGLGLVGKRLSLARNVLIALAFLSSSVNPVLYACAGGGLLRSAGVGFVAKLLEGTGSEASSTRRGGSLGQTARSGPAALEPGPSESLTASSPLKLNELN
T4 sequence (Q9NPC1 whole entry, looked up): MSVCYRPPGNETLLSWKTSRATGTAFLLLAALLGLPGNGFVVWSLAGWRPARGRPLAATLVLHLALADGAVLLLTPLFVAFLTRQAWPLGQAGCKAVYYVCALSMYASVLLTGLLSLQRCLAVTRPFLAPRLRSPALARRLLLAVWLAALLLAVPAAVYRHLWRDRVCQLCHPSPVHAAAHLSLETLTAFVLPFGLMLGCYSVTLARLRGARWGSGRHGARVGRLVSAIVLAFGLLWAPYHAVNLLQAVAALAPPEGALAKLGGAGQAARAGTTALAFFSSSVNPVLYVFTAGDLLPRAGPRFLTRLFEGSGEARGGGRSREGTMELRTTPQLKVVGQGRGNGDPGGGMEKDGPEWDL

Structure (SMILES)	hepatocyte CLint [2]	IC50 [3]	microsomal CLint [7]	pKa [8]	IC50 [9]	IC50 [10]	IC50 [11]	IC50 [12]	IC50 [13]	logD [14]	IC50 [16]	EC50 [20]	further results
N#C[C@H](Cc1ccc(-c2ccccc2)cc1)NC(=O)[C@@H]1CCCCN1	> 150 µL/min/1e6 cells	0.158 µM	–	–	–	–	–	–	–	–	–	–	Stability [1]: Stable; Stability [4]: Unstable; Stability [5]: Stable; Stability [6]: Unstable
CN1Cc2cc(-c3ccc(C[C@@H](C#N)NC(=O)[C@@H]4CCCCN4)cc3)ccc2C1=O	5 µL/min/1e6 cells	0.00794 µM	< 3 µL/min/mg	7.1	> 10 µM	0.0251 µM	0.251 µM	> 10 µM	> 10 µM	1	–	–	–
CS(=O)(=O)c1cccc(-c2ccc(C[C@@H](C#N)NC(=O)C3(N)CCOCC3)cc2)c1	< 3 µL/min/1e6 cells	0.00794 µM	< 3 µL/min/mg	6.3	–	0.000794 µM	–	–	–	0.8	> 33 µM	–	inhibition [15]: inactive
CC[C@H](N)C(=O)N[C@H](C#N)Cc1ccc(-c2ccccc2)cc1	–	0.0631 µM	–	–	–	0.002 µM	–	–	–	–	–	–	–
N#Cc1ccc(-c2ccc(C[C@@H](C#N)NC(=O)C3(N)CCOCC3)cc2)cc1	2.9 µL/min/1e6 cells	–	3.6 µL/min/mg	5.8	> 10 µM	–	> 10 µM	> 10 µM	> 10 µM	1.9	26 µM	> 100 µM	bioavailability [17]: 72%; Activity [18]: Non-toxic; inhibition [19]: 69%; clearance [21]: 9 mL/min/kg; Activity [22]: Non-toxic; Vd [23]: 1.6 L/kg; Vd [24]: 1.9 L/kg; Activity [25]: Non-toxic; bioavailability [26]: 92%; IC50 [27]: 2 µM; half-life [28]: 2 h; bioavailability [29]: 95%; Vd [30]: 1.4 L/kg; half-life [31]: 11.6 h; clearance [32]: 9 mL/min/kg; clearance [33]: 2 mL/min/kg; half-life [34]: 3.5 h; Activity [35]: Non-toxic
CN1Cc2cc(-c3ccc(C[C@@H](C#N)NC(=O)[C@@H]4C[C@@H](O)CCN4)cc3)ccc2C1=O	< 4 µL/min/1e6 cells	0.0398 µM	< 4 µL/min/mg	–	> 10 µM	0.00398 µM	7.94 µM	> 10 µM	> 10 µM	0.5	> 33 µM	> 120 µM	–
CN1Cc2ccc(-c3ccc(C[C@@H](C#N)NC(=O)C4(N)CCOCC4)cc3)cc2C1=O	41 µL/min/1e6 cells	0.0501 µM	< 3 µL/min/mg	6.3	–	–	7.94 µM	–	–	1.1	> 33 µM	–	inhibition [36]: 50%
N#Cc1ccc(-c2ccc(C[C@@H](C#N)NC(=O)C3(N)CCCCC3)cc2)cc1	15 µL/min/1e6 cells	0.00316 µM	20 µL/min/mg	7.1	–	0.00251 µM	–	–	–	2.9	9 µM	–	–
CSc1cc(-c2ccc(C[C@@H](C#N)NC(=O)[C@@H]3CCCCN3)cc2)ccc1C#N	13 µL/min/1e6 cells	0.001 µM	7 µL/min/mg	–	> 10 µM	0.00398 µM	0.398 µM	> 10 µM	> 10 µM	–	2.7 µM	–	–
N#Cc1ccc(-c2ccc(C[C@@H](C#N)NC(=O)[C@@H]3CCCCN3)cc2)cc1	< 3 µL/min/1e6 cells	0.01 µM	< 4 µL/min/mg	8.4	> 10 µM	0.0398 µM	1 µM	> 10 µM	> 10 µM	2.7	1.4 µM	9 µM	Activity [18]: Toxic; clearance [21]: 16 mL/min/kg; Activity [22]: Toxic; Vd [24]: 5.6 L/kg; Activity [25]: Toxic; bioavailability [26]: 75%; half-life [34]: 4.5 h; Activity [35]: Toxic
N#C[C@H](Cc1ccc(-c2ccccc2)cc1)NC(=O)C1(N)CCOCC1	> 150 µL/min/1e6 cells	0.0316 µM	> 150 µL/min/mg	5.4	–	0.002 µM	–	–	–	2.3	> 33 µM	–	inhibition [15]: inactive
N#Cc1ccc(-c2ccc(C[C@@H](C#N)NC(=O)[C@@H]3C[C@@H](O)CCN3)cc2)cc1	4 µL/min/1e6 cells	0.0126 µM	< 3 µL/min/mg	7.6	> 10 µM	0.00501 µM	6.31 µM	> 10 µM	> 10 µM	1.4	> 33 µM	75 µM	–
